# From PubChem BioAssay
# Active and inactive are the calls of the source.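 Rule for the calls, unless noted: active = viability at or below 10% of carrier control in both of two separate runs; inconclusive = viability at or below 10% in only one of the two runs; inactive = the rest.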
# Key:
# [1] = Her2 expression decrease, cell viability multiplex – SKBR3 breast tumor cells, AlphaScreen, ATP viability, primary screen (AID 461;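 active = Her2 level under about 52% in both replicate screens, with viability over 70% of control, limit read from the data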;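 for Her2 level: lower value means less Her2 protein in the cells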;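 for viability: percent of carrier control wells set as 100% viability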); details: SKBR3 Her2 protein level, 18-24 h, measured here: SKBR3 viability, ATP luminescence, at 10 µM
# [2] = biological target: Receptor tyrosine-protein kinase erbB-2 (Homo sapiens) (UniProt P04626); assay: as above; details: 18-24 h, at 10 µM, stronger effect = lower value
# [3] = reduced viability of SK-BR-3 breast cancer cells – cell-based, 24 h, human, pilot screen (AID 572); details: SK-BR-3 viability, CellTiter-Glo luminescence, at 10 µM, stronger effect = lower value;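 note: compound exposure lasted between 18 and 24 h rather than exactly 24 h; 100% = carrier-treated control wells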
# [4] = HUVEC growth inhibition – cell-based, human, primary screen (AID 575;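 active = viability at or below 30% in both replicate assays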;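 note: 100% = median of untreated cell wells with 0.1% DMSO on each plate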); details: HUVEC proliferation, CellTiter-Glo luminescence, 72 h; at 10 µM; stronger effect = lower value
# Procedure, shortened: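 Test system – primary HUVEC, no more than 12 passages · Dosing – one dose, 10 µM final, 0.1% DMSO · Times – 72 h treatment at 37 °C · Measured by – ATP-based CellTiter-Glo luminescent read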
# [5] = H69AR cell proliferation blockers – human, duplicate replicates, primary screen (AID 580;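 active = viability at or under a set limit in both replicates, limit being median viability minus 3 SD, cut at about 48% in these data, passing the limit was not always enough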;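 note: 100% = mean luminescence of untreated wells and 0% = no signal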); details: H69AR lung tumor cells viability, ATP luminescence, 72 h; at 10 µM; stronger effect = lower value
# [6] = MRP1 drug-resistance reversers in H69AR cells – cell-based, doxorubicin co-treatment, pilot screen (AID 601;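 active = viability loss from added drug above about 55%, and viability with drug at most 40%, in both replicates, limit read from the data, passing the limit was not always enough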); details: CellTiter-Glo, 72 h, at 10 µM; for differential viability (reversal): stronger effect = higher value
# [7] = yeast transport mutant growth inhibition pilot in 384-well plates, post-Golgi transport modulator project (AID 636; in the data active = inhibition above about 31%); details: absorbance 615 nm, about 18 h, stronger effect = higher value
# [8] = growth suppression of yeast trafficking mutant, preliminary HTS, modulators of trafficking downstream of Golgi apparatus project, 1536-format plate, OD 615 nm (AID 637; in the data active = inhibition above about 30%); details: yeast transport mutant growth, absorbance 615 nm, 18 h; stronger effect = higher value
# [9] = H69AR cells + 2 uM doxorubicin, measured here: viability with 2 uM doxorubicin, stronger effect = lower value
# [10] = H69AR cells, compound alone cytotoxicity
# Chain of Receptor tyrosine-protein kinase erbB-2 (Homo sapiens) (P04626 whole entry, looked up): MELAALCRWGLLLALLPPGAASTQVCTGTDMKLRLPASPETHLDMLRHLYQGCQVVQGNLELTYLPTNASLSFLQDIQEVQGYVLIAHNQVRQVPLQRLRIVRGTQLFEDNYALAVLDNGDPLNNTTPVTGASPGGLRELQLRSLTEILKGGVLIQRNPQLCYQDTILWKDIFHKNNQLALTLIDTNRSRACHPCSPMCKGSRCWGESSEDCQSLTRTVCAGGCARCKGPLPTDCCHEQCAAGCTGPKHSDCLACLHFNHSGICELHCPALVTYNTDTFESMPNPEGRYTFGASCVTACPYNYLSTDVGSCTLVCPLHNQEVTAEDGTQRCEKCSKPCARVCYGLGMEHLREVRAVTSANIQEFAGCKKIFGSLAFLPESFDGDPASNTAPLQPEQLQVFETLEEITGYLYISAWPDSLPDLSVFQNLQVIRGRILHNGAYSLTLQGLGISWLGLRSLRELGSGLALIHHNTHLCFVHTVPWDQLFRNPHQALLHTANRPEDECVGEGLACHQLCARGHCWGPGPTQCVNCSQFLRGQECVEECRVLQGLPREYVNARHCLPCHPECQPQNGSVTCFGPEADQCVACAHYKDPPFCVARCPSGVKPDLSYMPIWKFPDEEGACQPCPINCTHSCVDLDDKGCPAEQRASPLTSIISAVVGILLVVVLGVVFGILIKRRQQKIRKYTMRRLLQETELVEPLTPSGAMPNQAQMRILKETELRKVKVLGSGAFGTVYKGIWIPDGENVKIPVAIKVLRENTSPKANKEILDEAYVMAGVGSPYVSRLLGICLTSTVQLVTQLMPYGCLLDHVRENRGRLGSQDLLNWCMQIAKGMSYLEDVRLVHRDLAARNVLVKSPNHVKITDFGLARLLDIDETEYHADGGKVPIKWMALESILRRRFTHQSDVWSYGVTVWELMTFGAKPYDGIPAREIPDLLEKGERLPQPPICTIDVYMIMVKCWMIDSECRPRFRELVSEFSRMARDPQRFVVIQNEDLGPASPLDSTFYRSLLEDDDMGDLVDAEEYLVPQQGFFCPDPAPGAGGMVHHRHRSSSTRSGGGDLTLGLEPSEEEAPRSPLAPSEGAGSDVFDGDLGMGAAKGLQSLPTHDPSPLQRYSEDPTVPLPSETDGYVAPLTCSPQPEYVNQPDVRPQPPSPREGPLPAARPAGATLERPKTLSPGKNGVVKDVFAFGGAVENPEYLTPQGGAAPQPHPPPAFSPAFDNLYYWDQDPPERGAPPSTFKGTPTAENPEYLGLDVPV
Compound,viability [1] [%],Her2 level [2],viability [3],viability [4],viability [5],differential viability (reversal) ([6]; H69AR cells + 2 uM doxorubicin),"viability [6, 9] [%]","viability [6, 10] [%]",inhibition [7],inhibition [8]
COc1cc(C)nc(NS(=O)(=O)c2ccc(C)cc2)n1,122,88% (inactive),122% (inactive),98.5% (inactive),84.9% (inactive),-1.31% (inactive),86.2,84.9,-3.82% (inactive),0.65% (inactive)
COc1ccccc1NC(=O)c1nnn(CC(=O)Nc2ccccc2)c1N,106,81% (inactive),106% (inactive),70.5% (inactive),90.7% (inactive),-6.95% (inactive),97.6,90.7,-5.47% (inactive),-1.31% (inactive)
O=C(CSc1nc(-c2ccccc2)cs1)NC(=O)NCc1ccco1,86.5,77.5% (inactive),86.5% (inactive),58.4% (inactive),76.7% (inactive),-0.93% (inactive),77.6,76.7,-5.6% (inactive),2.06% (inactive)
COc1ccccc1-c1cc(C(=O)NCCCn2ccnc2)no1,82,80% (inactive),82% (inactive),88.5% (inactive),97.4% (inactive),14.3% (inactive),83.1,97.4,-7.03% (inactive),-2.17% (inactive)
Cc1ccc(C(c2nnnn2CCC(C)C)N2CCN(C)CC2)cc1 (stereo not given),90.5,84% (inactive),90.5% (inactive),97.9% (inactive),98.8% (inactive),5.6% (inactive),93.2,98.8,-6.67% (inactive),1.97% (inactive)
COc1ccc(C(CNC(=O)CN2C(=O)NC3(CC(C)CC(C)(C)C3)C2=O)N2CCOCC2)cc1 (stereo not given),94.5,108% (inactive),94.5% (inactive),90.4% (inactive),90.5% (inactive),1.81% (inactive),88.7,90.5,-5.73% (inactive),-2.62% (inactive)
COc1ccccc1N1CCN(C(=O)c2ccc(CS(=O)(=O)c3ccccc3OC)o2)CC1,90.5,104% (inactive),90.5% (inactive),85.1% (inactive),76.2% (inactive),-11.9% (inactive),88.1,76.2,-5.39% (inactive),-0.32% (inactive)
CSCCC(C(=O)Nc1ccc2c(c1)OCO2)N1C(=O)c2ccccc2C1=O (stereo not given),91,79% (inactive),91% (inactive),88.1% (inactive),96.4% (inactive),4.44% (inactive),92,96.4,-1.3% (inactive),-1.43% (inactive)
CCOC(=O)c1ccc(S(=O)(=O)Nc2cc(C(C)(C)C)no2)cc1,92,97% (inactive),92% (inactive),112% (inactive),101% (inactive),-2.06% (inactive),103,101,-3.25% (inactive),-3.81% (inactive)
Cc1cc(C)c2c(N)c(C(=O)N3CCN(c4ncccn4)CC3)sc2n1,104,96.5% (inactive),104% (inactive),98.2% (inactive),101% (inactive),0.855% (inactive),101,101,-5.53% (inactive),0.49% (inactive)
CC(C)C1C2=C(CC(C)(C)CC2=O)ON1c1ccccc1 (stereo not given),90,90% (inactive),90% (inactive),95.8% (inactive),93% (inactive),-2.63% (inactive),95.7,93,-1.6% (inactive),-0.48% (inactive)
O=C(c1ccco1)N1CCN(/C(=N/S(=O)(=O)c2cccs2)c2ccccc2Cl)CC1,77,81% (inactive),77% (inactive),88.7% (inactive),93.1% (inactive),0.85% (inactive),92.3,93.1,-4.73% (inactive),-3.77% (inactive)
CCCCn1nc(C(=O)N2CCc3ccccc32)c2ccccc2c1=O,81.5,110% (inactive),81.5% (inactive),91.8% (inactive),93.9% (inactive),-11.2% (inactive),105,93.9,-0.4% (inactive),-10.6% (inactive)
O=c1c(CN2CCN(Cc3ccccc3)CC2)coc2ccc(Cl)cc12,90,85.5% (inactive),90% (inactive),100% (inactive),95.7% (inactive),12.5% (inactive),83.3,95.7,-4.81% (inactive),-6.89% (inactive)
